Sampled rows, rich in hits. Any-hit rate of the full collection: about 4.8%.
PAFAH1B3 FP inh – blocks human PAF acetylhydrolase 1B catalytic subunit 3; Q15102; recombinant PAFAH1B3, FP-rhodamine probe, fluorescence polarization; inhibition, % at 3.39 µM; 0.28% of 340,000 active; AID 492972;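 active = inhibition above the screen-wide average of all tested compounds plus 3 SD, cut at about 25% in these data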;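 note: 0% = enzyme with DMSO only and 100% = wells lacking PAFAH1B3 protein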
Target sequence (Q15102 whole entry, looked up): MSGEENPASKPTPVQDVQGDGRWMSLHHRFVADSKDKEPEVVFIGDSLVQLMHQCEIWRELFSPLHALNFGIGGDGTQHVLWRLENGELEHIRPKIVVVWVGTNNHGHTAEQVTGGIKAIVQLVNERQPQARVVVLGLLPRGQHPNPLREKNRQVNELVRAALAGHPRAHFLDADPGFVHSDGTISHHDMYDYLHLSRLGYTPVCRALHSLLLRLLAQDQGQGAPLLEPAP
PAFAH2 inh – PAFAH2 (human) inhibition; Q99487; recombinant PAFAH2, FP-rhodamine activity probe, fluorescence polarization; inhibition, % at 3.39 µM; 0.99% of 340,000 active;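 active = inhibition above the mean over all tested compounds plus 3 SD, cut at about 30% in these data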;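 note: inhibitors block probe labeling of enzyme so polarization drops; 0% = enzyme with DMSO and 100% = wells lacking PAFAH2 protein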
NR3A LBD binder – modulates the human NR3A ligand-binding domain. NR3A LBD differential scanning fluorimetry, Tm shift; 0% = protein alone, 100% = glycine-bound protein. Tm shift relative to glycine control, % at 25 µM. 2.5% of 340,000 active. AID 1259313;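 active = melting temperature shift of at least 10% of the positive control shift, at one fixed dose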
pPAFAH FP inh – pPAFAH (human) enzyme inhibition. recombinant pPAFAH, FP-rhodamine probe fluorescence polarization. Q13093. inhibition, % at 3.39 µM. AID 463082. 1.5% of 330,000 active;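 active = inhibition above the mean inhibition across the screen plus 3 SD, cut at about 25% in these data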;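 note: inhibitors block binding of the rhodamine activity-based probe so polarization drops; 0% = enzyme with DMSO and 100% = wells lacking pPAFAH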
PAFAH1B2 FP inh – PAFAH1B2 (human) inhibition; P68402; recombinant PAFAH1B2, FP-rhodamine activity probe, fluorescence polarization; inhibition, % at 3.39 µM; 1.2% of 340,000 active; AID 492953;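 active = inhibition above the mean of all tested compounds plus 3 SD, cut at about 24% in these data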;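 note: 0% = enzyme with DMSO and 100% = wells lacking PAFAH1B2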
Target sequence (P68402 whole entry, looked up): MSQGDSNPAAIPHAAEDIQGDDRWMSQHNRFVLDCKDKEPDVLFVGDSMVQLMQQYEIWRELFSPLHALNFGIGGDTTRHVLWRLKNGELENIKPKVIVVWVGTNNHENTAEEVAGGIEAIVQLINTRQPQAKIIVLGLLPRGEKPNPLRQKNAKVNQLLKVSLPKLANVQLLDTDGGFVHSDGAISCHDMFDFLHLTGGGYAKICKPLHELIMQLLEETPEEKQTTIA
UCH37 DUB inh – blocks the human deubiquitinase UCH37; Q9Y5K5; purified proteasome/UCH37, Ub-AMC cleavage fluorescence; inhibition, % (concentration not given with the values); 0.33% of 330,000 active; AID 588478;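 active = mean inhibition over replicate wells above about 20%, limit read from the data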;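 note: 0% = compound-free wells with enzyme and 100% = wells lacking proteasome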
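Material: human UCH37 enzyme supplied as purified proteasome complex. Measure: % inhibition of Ub-AMC cleavage fluorescence. Medium: pH 7.4 Tris-HCl (50 mM) with ovalbumin, ATP-MgCl2, DTT. Times: 30 min preincubation with enzyme, 25 min cleavage at room temperature. Detection: AMC fluorescence intensity at 355/460 nm.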
* marks the source's active call; other numbers are inactive results; / = no result shown.

SMILES | PAFAH1B3 FP inh | PAFAH2 inh | NR3A LBD binder | pPAFAH FP inh | PAFAH1B2 FP inh | UCH37 DUB inh
O=C(O)COc1ccccc1C=NNC(=O)CNC(=O)c1ccco1 | / | / | / | / | / | 6.0
O=C(COc1ccc(/C=N/NC(=O)c2cccnc2)cc1)Nc1ccccc1 | 4.1 | -0.2 | 13.4* | -3.5 | 0.6 | /
CCC(C)[C@H](NS(=O)(=O)c1ccc(C)cc1)C(=O)N1CCC(C(=O)N[C@@H](Cc2ccccc2)C(=O)O)CC1 (stereo not given in full) | 0.8 | -5.8 | 13.4* | -0.5 | 3.5 | 0.4
CC(CCc1ccccc1)NC(=O)COC(=O)C1=COCCO1 (stereo not given) | 3.9 | 22.8 | -1.9 | 7.0 | 5.3 | -8.2
COCCn1c(SCC(=O)NC2CCCCC2)nc2c(c1=O)SCC2 | 8.1 | -1.0 | 2.9 | 2.4 | 6.4 | 9.7
O=C(Cn1nc(C(F)F)cc1C(F)F)NN=Cc1ccc2c(c1)OCO2 | / | / | / | / | / | -1.1
Fc1ccc(-c2csc(N3CCSCC3)n2)cc1 | 2.0 | 8.7 | 6.2 | 3.0 | 3.6 | 2.6
COCc1cc(C=NNC(=O)Cc2ccc(OC)cc2)ccc1OC | / | / | / | / | / | 1.5
COc1ccc(C(=O)NNC(=S)NC(=O)c2cc(-c3ccccc3)nc3ccccc23)cc1 | 4.8 | -12.7 | 14.3* | 13.7 | -5.2 | 7.3
CC(NS(=O)(=O)c1ccccc1Cl)C1CC2CCC1C2 (stereo not given) | 0.3 | -8.9 | 0.6 | 3.4 | 26.1* | 5.8
Cc1ccc(S(=O)(=O)NC(C)CCc2ccccc2)cc1 (stereo not given) | 10.2 | -1.1 | -2.2 | 10.1 | 35.5* | 5.9
Cc1nc2ccccn2c1C(=O)NN=Cc1ccccc1 | / | / | / | / | / | 5.3
CCN(CC)Cc1c(C(=O)NN=Cc2cccc(OCc3ccc(F)cc3)c2)nnn1-c1nonc1N | / | / | / | / | / | 2.2
CC[C@H](C)/C=C(C)/C=C/C1=CC2=CC(=O)[C@]3(C)OC(=O)[C@@H](C(C)=O)[C@@H]3C2=CO1 | -9.6 | 16.5 | -4.5 | 24.4 | 6.9 | -79.5
Cc1ccsc1C=NNC(=O)CO | / | / | / | / | / | 2.5
COc1ccc(OCC(=O)Nc2ccc(C(=O)Nc3ccccc3C(=O)O)cc2)cc1 | 2.8 | -4.5 | 0.6 | -1.2 | -2.6 | 7.4
Cc1ccc(-c2nnc(SCC(=O)NN=Cc3ccccc3C(=O)O)n2C2CCCCC2)cc1 | / | / | / | / | / | 0.4
Cc1cc(NC(=O)COC(=O)c2oc3c(Cl)cccc3c2C)no1 | -8.3 | -3.7 | -4.8 | 6.1 | -1.2 | 3.3
O=C(O)c1cc(-c2cccc([N+](=O)[O-])c2)n[nH]1 | 6.2 | 2.0 | 0.8 | -8.1 | 0.7 | 2.7
Cc1ccc(NC(=S)NNC(=O)c2cccc([N+](=O)[O-])c2)cc1Cl | 2.1 | 19.1 | 11.9* | 20.6 | 25.0* | 0.6
Cc1cc(N=Nc2ccc(C)c(N=Nc3cc(C)c(N)cc3N)c2)c(N)cc1N | 21.0 | 1.6 | 10.3* | 17.6 | 3.7 | /
Cn1cccc1/C=C1\SC(=S)N(NC(=O)c2cccc(Cl)c2)C1=O | 0.0 | 5.2 | 13.0* | 4.3 | 4.0 | 7.5
S=c1[nH]nc(-c2ccccn2)n1N=Cc1ccco1 | / | / | / | / | / | 3.8
COc1ccc(-c2n[nH]c(C)c2-c2ccc(Cl)cc2)c(O)c1OC | 4.5 | -0.9 | -17.8 | 32.5* | 6.0 | 1.4
O=C(Cc1cccc2ccccc12)Nc1ccc(OC(F)F)c(Cl)c1 | 0.6 | -31.9 | 23.5* | -12.4 | -2.0 | -1.2
SMILES | PAFAH1B3 FP inh | PAFAH2 inh | NR3A LBD binder | pPAFAH FP inh | PAFAH1B2 FP inh | UCH37 DUB inh
COc1cc(C=NNC(=O)CC2(C)OCCO2)cc(Br)c1O | / | / | / | / | / | -77.4
CC1=NN(c2nc(-c3ccc(Cl)cc3)cs2)C(=O)C1 | 6.8 | 21.3 | 19.4* | 12.6 | 7.0 | 4.2
O=c1c2c(nc3cc(-c4ccc(Cl)cc4)[nH]n13)CCS2 | 4.8 | 20.3 | 4.4 | 16.1 | 31.6* | -28.5
Cc1ccc(/C(N)=N/OC(=O)c2ccc3ccccc3c2)cc1 | 11.4 | 0.2 | 27.0* | 2.0 | 3.3 | 2.8
O=C1N=C(N2C=CC(=C3C=CNC=C3)C=C2)/C(=C/N=NC(=O)c2ccccc2)S1 | 7.6 | 4.8 | -1.3 | 8.4 | 0.9 | 23.8*
NS(=O)(=O)c1ccc2c(c1)C1C=CCC1C(C1CC=CCC1)N2 (stereo not given) | 1.8 | -3.4 | -2.8 | 28.0* | 24.0 | 5.7
Nc1nonc1-n1nnc(C(=O)N/N=C/c2ccc(OCc3ccccc3)cc2)c1CNc1ccccc1 | -0.7 | 2.0 | 31.2* | 2.9 | -0.5 | /
Cc1cc(C)n2nc(C)c(-c3ccccc3)c2n1 | 3.7 | 0.2 | -1.6 | 0.7 | 1.6 | 5.8
O=C(CSc1nc2ccccc2s1)Nc1cc(C(=O)O)cc(C(=O)O)c1 | -10.9 | 0.1 | 0.5 | -7.4 | 9.9 | 3.0
Cc1ccc(NS(=O)(=O)c2ccc(NC(=O)CSc3ccc(Cl)cc3)cc2)c(C)c1 | 9.1 | -6.9 | 22.6* | 33.4* | 18.1 | 2.1
CC1(CCC(=O)N2CCCC(Nc3ccc(F)cc3)C2)CC1 (stereo not given) | 7.9 | 2.0 | 3.9 | -4.3 | 28.9* | 1.5
Oc1ccccc1-c1cc(-c2ccccc2)no1 | 6.9 | -1.9 | 19.1* | -4.5 | 1.6 | 7.5
O=C(O)CSc1ccc(NC(=O)Nc2ccccc2F)cc1 | 9.4 | 1.2 | 10.3* | 4.8 | -4.2 | 5.0
COc1cc2c(cc1NC(=O)/C=C/c1ccccc1)oc1ccccc12 | -14.4 | -15.4 | 20.1* | -8.3 | -13.4 | -2.0
COc1ccc(C(C)=NNC(=O)CNC(=O)c2ccncc2)c(OC)c1 | / | / | / | / | / | 1.5
Cc1cc(C)nc(NN=Cc2c[nH]c3ccccc23)n1 | / | / | / | / | / | 8.7
Cc1[nH]n(C(N)=S)c(=O)c1N=Nc1cc(C(F)(F)F)ccc1Cl | 0.3 | 9.5 | 11.6* | 5.0 | 2.4 | 2.7
O=C1NCCCC1C(=O)NN=Cc1ccccc1O (stereo not given) | / | / | / | / | / | -10.2
COc1cc(C(C)=NNC(=O)CSc2nc3ccccc3n2C)ccc1O | / | / | / | / | / | 5.3
O=C(CSCc1ccc(Br)cc1)N1CCCC1 | 7.3 | 8.4 | 2.6 | 6.2 | 28.9* | /
O=C(NN=Cc1c(Cl)[nH]c2ccccc12)c1ccc2c(c1)OCCO2 | / | / | / | / | / | 0.8
Cc1ccc(/C(O)=C2/C(=O)C(=O)N(CCN3CCOCC3)C2c2cccs2)cc1 (stereo not given) | 3.5 | 5.5 | -0.8 | -2.6 | 5.5 | 23.8*
O=C(NCC1CCCO1)C(c1ccncc1)N(Cc1cccs1)C(=O)Cn1nnc(-c2ccc(F)cc2)n1 (stereo not given) | 4.6 | 5.4 | 1.2 | 0.5 | 4.6 | 4.3
CC(=NNc1ncc(Cl)cc1Cl)c1cccs1 | / | / | / | / | / | 8.5
Cc1cc(F)ccc1S(=O)(=O)N1CCCOC1CNC(=O)C(=O)NCCc1ccccc1 (stereo not given) | 5.0 | -19.4 | -1.2 | 10.9 | 27.0* | 1.0
CCC(=NCCc1c(C)[nH]c2ccc(OC(F)(F)F)cc12)C1=C(O)CC(c2ccccc2)CC1=O (stereo not given) | 2.3 | -2.1 | 3.4 | 1.6 | 1.9 | 5.8
CC(=O)N1CCCc2cc(S(=O)(=O)N3CCCC(C(=O)Nc4cccc(C)c4)C3)ccc21 (stereo not given) | 9.8 | -0.1 | -2.4 | 33.1* | 0.3 | 4.0
O=C(NCc1ccc(F)cc1)C(=O)NCC1OCCCN1S(=O)(=O)c1cccs1 (stereo not given) | 2.2 | -13.7 | -0.3 | 7.5 | 29.8* | 3.0
CC1=C(N2CCCCC2)CCC1=O | 12.8 | 0.0 | 0.3 | 1.1 | -1.0 | 33.1*

Compound activity: PubChem BioAssay, several laboratories
